For 72 molecules, cytotoxicity results are on record in ChEMBL document CHEMBL4513216, “Probing the Open Global Health Chemical Diversity Library for Multistage-Active Starting Points for Next-Generation Antimalarials” (ACS Infect Dis, 2020).

This series can be described thus: Toxicity liver stage against HepG2, at 10uM. Conditions: human, HepG2-A16-CD81EGFP cells; read-out: INHIBITION
The series is classed as cell-based. Also on record: test concentration 10 uM, cell line HepG2-A16-CD81EGFP. The procedure, abridged: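 Uninfected HepG2-A16-CD81EGFP cells, 3 × 10^3 per well, 1536-well, plated on prespotted compound at 10 μM final, parasite-free screening media added to match infected plates; puromycin 10 μM positive, DMSO 0.5% negative; run in parallel with 48 h PbLuc assay at 37 °C, 5% CO2; viability by CellTiter-Glo luminescence, normalized to controls.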
As for `CN(CCN1CCCCCC1)C(=O)c1cc(CN2CCCC(O)C2)on1` (configuration not stated), the cytotoxicity at 10 µM is -0.641%. With `Cc1ccc(-n2c(SCC(=O)O)nnc2-c2ccccc2)cc1`, the cytotoxicity at 10 µM was -19.3%. Take `Cc1n[nH]c(C2CN(C(=O)c3coc(Br)c3)CCO2)n1` (configuration not stated): the cytotoxicity at 10 µM is -11.3%.

For `COc1ccc(CNC(=O)N2CCc3sccc3C2)cc1O`, the cytotoxicity at 10 µM is 7.57%. As for `Cc1cc(C2CCCN(C(=O)c3c(C)noc3C)C2)n[nH]1` (configuration not stated), the cytotoxicity at 10 µM was -6.63%. The same measure for `CC(NCc1c(C(C)C)nn(C)c1N1CCOCC1)C(=O)N(C)C` (configuration not stated): -10.7%. For the molecule `CC(Cn1cc(Br)cn1)C(=O)Nc1ccc(Br)cn1` (configuration not stated), the cytotoxicity at 10 µM was 73.3%. With `O=C(O)c1c(-c2cncnc2)ncc2c1CCN(Cc1cccnc1)C2`, the cytotoxicity at 10 µM is 10.6%. For the molecule `Cc1nc(CN2CCN(C(=O)c3sccc3C3CC3)CC2)cs1`, the cytotoxicity at 10 µM was 3.61%.

Turning to `COc1ccccc1NC(=O)C1(c2ccccc2)CCOCC1`, the cytotoxicity at 10 µM was 7.59%. `Cc1cc(CNC(=O)NCc2ccccc2N2CCOCC2)no1`: the cytotoxicity at 10 µM worked out at 1.15%. Under `O=C(Cn1c(-c2ccco2)cc2cccnc21)N1CCCC1` stands -4.04%. Consider `CCCC(NC(=O)c1cscc1C)c1nnn[nH]1` (configuration not stated), for which the cytotoxicity at 10 µM was determined as 19.5%. For the molecule `COc1cccc(F)c1-c1c[nH]c(C)n1`, the cytotoxicity at 10 µM is -0.654%. Under `N#Cc1cc(NS(=O)(=O)CC2CCCCO2)ccc1F` (configuration not stated) stands -14.1%; under `COc1ccccc1Oc1ncccc1CNC(=O)C1COC(=O)N1` (configuration not stated), -6.01%. Under `Cc1cc(NC(C)c2nnn[nH]2)n2nc(C)c(C)c2n1` (configuration not stated) stands 9.4%.

As to `COCc1nc(C(=O)NS(=O)(=O)c2ccc(C)s2)cs1`, the cytotoxicity at 10 µM was -4.61%. Consider `Cc1cccc(C(=O)NCCNS(=O)(=O)c2cccs2)c1C`, for which the cytotoxicity at 10 µM was -0.642%. The same measure for `COC(=O)c1ccc(C2SC(C)=Nc3c2c(=O)[nH]n3C2CCCC2)cc1` (configuration not stated): 6.84%; for `NC(=O)C1CCCN1Cc1cccc(NC(=O)c2ccc(Cl)cc2F)c1` (configuration not stated): 18.6%. For the molecule `CCc1n[nH]c(C2CN(C(=O)c3cnn(CC)c3)CCO2)n1` (configuration not stated), the cytotoxicity at 10 µM is -2.87%.

Consider `CC(C)N1CCOC(CC(=O)N2CCCN(Cc3cccs3)CC2)C1` (configuration not stated), for which the cytotoxicity at 10 µM is -12.2%. `O=C(NCCCOCC1CC1)Nc1ccc(-n2cncn2)c(F)c1`: the cytotoxicity at 10 µM is -0.132%. Turning to `CC(C(=O)N1CCCN(c2ccccc2C#N)CC1)n1cccn1` (configuration not stated), the cytotoxicity at 10 µM was -8.3%.

Regarding `CC(CC#N)N1CCN(C(=O)OC(C)(C)C)CC1` (configuration not stated), the cytotoxicity at 10 µM is -2.72%. The same measure for `CCn1c(C)nnc1CN(C)C1CCN(CCc2ccncc2)C1` (configuration not stated): 3.97%; for `Cc1cccc(CN2CCC3(CC2)CN(c2cnn(C)c2)C(=O)CO3)n1`: 3.94%. As to `Cc1cncc(C(=O)N2CCCC(O)(CN3CCCC3)C2)c1` (configuration not stated), the cytotoxicity at 10 µM was determined as 10.1%.

As for `CCCc1cc(C(=O)N(Cc2cccnc2)Cc2cccnc2)[nH]n1`, the cytotoxicity at 10 µM is -5.79%. Take `Cc1c(C2CCCN(C(=O)Cc3ccccn3)C2)n2c(nc1=O)CCC2` (configuration not stated): the cytotoxicity at 10 µM was 8.39%. As for `Cc1nc(N2CCCC(OCc3ccccn3)C2)c2c(C)noc2n1` (configuration not stated), the cytotoxicity at 10 µM worked out at 0.622%. The same measure for `Cc1ccc(CNC(=O)Cn2c(=O)c3cccnc3n2C)cc1F`: -2.83%; for `Cc1cnn(C2CCCN(C(=O)c3cccc(-n4cnnn4)c3)C2)c1` (configuration not stated): -8.77%; for `CCOCCN1CCN(Cc2cccc(C(=O)N(C)C)c2)CC1CC` (configuration not stated): -5.83%.

Take `O=C(NC1CCCC1)C1CCN(c2cc(-n3ccnc3)ncn2)CC1`: the cytotoxicity at 10 µM is -9.19%. `Cc1c(CNCCCOc2cccnc2)c2ccccc2n1CC(N)=O`: the cytotoxicity at 10 µM is -145%.

As for `Cc1cc(C(=O)N2CC[C@H](N3CCN(C)CC3)[C@H](CCCO)C2)n(C)n1`, the cytotoxicity at 10 µM was -12.4%. Under `N#Cc1c(N)nc2c(c1-c1cnc(N3CCCC3)nc1)COCC2` stands 10.5%. As for `CCn1ncnc1CN1CCC(CNC(=O)c2cccc(C)n2)C1` (configuration not stated), the cytotoxicity at 10 µM is 8.57%. For the molecule `Cc1noc(C)c1CN1CCc2ncc(Cn3cccn3)n2CC1`, the cytotoxicity at 10 µM amounted to 2.65%. For the molecule `Cc1ccc(OCC(=O)NCc2sccc2C)nc1`, the cytotoxicity at 10 µM was -0.509%.

Take `CCn1nc2c(cc1=O)CN(c1nc3ccccc3s1)CC2`: the cytotoxicity at 10 µM amounted to 7.5%.

As to `O=S(=O)(Cc1ccccc1Cl)CC(O)CO` (configuration not stated), the cytotoxicity at 10 µM was 6.44%. For the molecule `CN(Cc1nnc(-c2cccs2)o1)C(C(N)=O)c1cccc(F)c1` (configuration not stated), the cytotoxicity at 10 µM worked out at 13.7%.

For the molecule `CC(C)(C)c1ncc(CNCC2CN(C3CC3)CCO2)s1` (configuration not stated), the cytotoxicity at 10 µM was 0.948%.

For `CCCNC(c1cccnc1)c1ccc(F)c(C)c1` (configuration not stated), the cytotoxicity at 10 µM was 0.821%. As to `CC(C)(C)NC(=O)c1nn(C2CCS(=O)(=O)C2)c2c1CCCC2` (configuration not stated), the cytotoxicity at 10 µM was found to be 10.1%. For `CS(=O)(=O)N1C[C@@H]2COC[C@]2(COCC(=O)N2CCCC2)C1`, the cytotoxicity at 10 µM is -114%.

Regarding `CN1CCN(C(=O)c2cc3occc3n2Cc2ccccc2F)CC1`, the cytotoxicity at 10 µM was determined as 1.14%. With `Cc1noc(C)c1CCC(=O)N1CCCN(CC(N)=O)CC1`, the cytotoxicity at 10 µM was -12.4%.

As for `Fc1ccc(CCC2CCCN(Cc3c[nH]cn3)C2)c(F)c1` (configuration not stated), the cytotoxicity at 10 µM is -6.51%. Under `Cc1cc2nc(CO[C@H]3CN(C(=O)C4CC4)C[C@H]3F)[nH]c2cc1C` stands -43.4%; under `COc1ccc(CNc2nc(C3CC3)no2)cc1OC`, 4.44%. For `N#CCCN(C(=O)CCc1cccnc1)c1ccc2c(c1)OCCO2`, the cytotoxicity at 10 µM was -5.34%. Take `O=C(c1cnccn1)N1CCc2ncnc(C3CCOC3)c2CC1` (configuration not stated): the cytotoxicity at 10 µM was -81.9%. As for `COCCc1ncc(CN2C[C@H](C3CC3)[C@@H](N)C2)cn1`, the cytotoxicity at 10 µM was -42%.

Turning to `CCc1c(O)nc(SC(C)CC)n(-c2ccccc2)c1=O` (configuration not stated), the cytotoxicity at 10 µM amounted to 4.22%. The same measure for `c1cc(CN2CCC3(CC2)COC(COCC2CC2)C3)cs1` (configuration not stated): -0.272%. The same measure for `Cc1c(C(=O)NCC2CCN(Cc3c[nH]cn3)C2)[nH]c2ccccc12` (configuration not stated): -9.8%. The same measure for `Cc1ccc(CN2CCC3(CC2)CCN(C(=O)c2cccnc2)C3)o1`: -93.3%. Regarding `CC(C(=O)NCc1ccnc(N2CCN(C)CC2)c1)n1cccn1` (configuration not stated), the cytotoxicity at 10 µM was -10.2%. As for `Cc1ccc(-n2cc3[nH]c(=O)[nH]n3c2=O)cc1`, the cytotoxicity at 10 µM came to 1.22%. As to `CC(CNC(=O)c1ccc(Cl)cc1F)N1CCN(C)CC1` (configuration not stated), the cytotoxicity at 10 µM was -8.56%. Turning to `Cc1ccsc1CN1CCCC(CNC(=O)c2ccc(N)nc2)C1` (configuration not stated), the cytotoxicity at 10 µM is -2.25%. Consider `CCCNC(=O)CNC(=O)CC1CCCc2cc(OC)ccc21` (configuration not stated), for which the cytotoxicity at 10 µM was -4.52%. For the molecule `COCCc1noc(CN2CCOC(Cn3cc(C)cn3)C2)n1` (configuration not stated), the cytotoxicity at 10 µM was -4.18%. In the case of `c1cncc(-c2noc(CNC3CCc4ncnn4C3)n2)c1` (configuration not stated), the cytotoxicity at 10 µM was -5.57%. The same measure for `N[C@H]1CN(S(=O)(=O)Cc2ccccc2)C[C@@H]1C1CC1`: -133%; for `CN(C)C(=O)c1noc2c1CN(C(=O)CCCN1CCCCC1)CC2`: -10.5%; for `Cn1cc(-c2cc(C(F)(F)F)nn2CCC#N)cn1`: 6.5%. Under `Cc1cccc2cc(CN3CCC(N4CCCC4)CC3)c(=O)[nH]c12` stands -3.45%.
